Results on three compounds are retold here after ChEMBL document CHEMBL3259768, “Structure-activity relationships for vitamin D3-based aromatic a-ring analogues as hedgehog pathway inhibitors” (J Med Chem, 2014).

Assay [1] in a line: Inhibition of hedgehog signaling pathway-mediated GLI1 mRNA expression in mouse C3H10T1/2 cells assessed as residual activity at 5 uM after 24 hrs by RT-PCR analysis relative to 20alpha-hydroxycholesterol/22(S)-hydroxycholesterol. It is filed as cell-based. Particulars: C3H 10T1/2. In short, it runs like this:
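C3H10T1/2 cells co-treated with analogue and the oxysterol Hh activators 20α-hydroxycholesterol plus 22(S)-hydroxycholesterol (5 μM each) for 24 h. Gli1 mRNA measured by qPCR as % of OHC-only control (100%). Analogue at 5 μM, or at 0.5 μM where stated.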

Assay [2] addresses T1, Vitamin D3 receptor (Mus musculus) (UniProt P48281).
T1 sequence (whole entry): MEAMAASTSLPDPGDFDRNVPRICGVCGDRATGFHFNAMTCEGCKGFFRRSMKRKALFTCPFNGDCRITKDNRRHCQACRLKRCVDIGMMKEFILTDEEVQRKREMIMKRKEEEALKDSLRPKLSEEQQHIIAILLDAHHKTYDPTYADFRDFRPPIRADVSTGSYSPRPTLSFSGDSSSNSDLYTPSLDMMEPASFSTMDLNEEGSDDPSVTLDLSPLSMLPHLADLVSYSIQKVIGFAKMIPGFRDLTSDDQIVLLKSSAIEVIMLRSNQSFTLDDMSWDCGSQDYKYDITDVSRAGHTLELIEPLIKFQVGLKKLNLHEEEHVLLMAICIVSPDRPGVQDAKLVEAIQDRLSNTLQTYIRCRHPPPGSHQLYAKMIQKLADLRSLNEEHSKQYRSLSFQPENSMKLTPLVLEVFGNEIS
Put plainly: Activation of VDR in mouse C3H10T1/2 cells assessed as upregulation of CYP24A1 mRNA expression at 5 uM after 24 hrs by RT-PCR analysis relative to DMSO-treated control. To be noted: C3H 10T1/2. It is filed as cell-based. In outline:
(§1)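 Cyp24A1 mRNA read by qPCR after 24 h exposure at 5 μM. Up-regulation normalized to DMSO control, set to 1.0.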

Assay [3] in a line: Inhibition of hedgehog signaling pathway-mediated GLI1 mRNA expression in mouse C3H10T1/2 cells after 24 hrs by RT-PCR analysis. It is filed as cell-based. To be noted: for inhibition: C3H 10T1/2; for IC50: C3H 10T1/2, 24 h. In outline:
(§2)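 OHC-stimulated C3H10T1/2 cells (20α- and 22(S)-hydroxycholesterol, 5 μM each) given analogue at a range of concentrations. Gli1 and Ptch mRNA quantified by qPCR. IC50 given as mean ± SEM of at least two experiments run in triplicate.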

Assay [4] can be described thus: Inhibition of hedgehog signaling pathway-mediated PTCH mRNA expression in mouse C3H10T1/2 cells after 24 hrs by RT-PCR analysis. It is filed as cell-based. To be noted: C3H 10T1/2, 24 h. In short, it runs like this:
as §2

Assay [5] is described as follows: Inhibition of hedgehog signaling pathway-mediated GLI1 mRNA expression in mouse ASZ001 cells after 24 hrs by RT-PCR analysis. It is filed as cell-based. To be noted: ASZ001, 24 h. In outline: (§3)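 ASZ001 (murine BCC) or DAOY (human medulloblastoma) cells given analogue at a range of concentrations. Gli1 and Ptch mRNA quantified by qPCR. IC50 given as mean ± SEM of at least two experiments in triplicate.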

In assay [6] the target is T1, Vitamin D3 receptor (Mus musculus). As to the kind of experiment: Activation of VDR in mouse ASZ001 cells assessed as upregulation of CYP24A1 mRNA expression at 5 uM after 24 hrs by RT-PCR analysis relative to DMSO-treated control. It is filed as cell-based. In outline: as §1
Assay [7] in a line: Inhibition of hedgehog signaling pathway-mediated GLI1 mRNA expression in human DaOY cells after 24 hrs by RT-PCR analysis. It is filed as cell-based. In short, it runs like this: as §3
In assay [8] the target is T2, Vitamin D3 receptor (Homo sapiens) (UniProt P11473).
T2 sequence (whole entry): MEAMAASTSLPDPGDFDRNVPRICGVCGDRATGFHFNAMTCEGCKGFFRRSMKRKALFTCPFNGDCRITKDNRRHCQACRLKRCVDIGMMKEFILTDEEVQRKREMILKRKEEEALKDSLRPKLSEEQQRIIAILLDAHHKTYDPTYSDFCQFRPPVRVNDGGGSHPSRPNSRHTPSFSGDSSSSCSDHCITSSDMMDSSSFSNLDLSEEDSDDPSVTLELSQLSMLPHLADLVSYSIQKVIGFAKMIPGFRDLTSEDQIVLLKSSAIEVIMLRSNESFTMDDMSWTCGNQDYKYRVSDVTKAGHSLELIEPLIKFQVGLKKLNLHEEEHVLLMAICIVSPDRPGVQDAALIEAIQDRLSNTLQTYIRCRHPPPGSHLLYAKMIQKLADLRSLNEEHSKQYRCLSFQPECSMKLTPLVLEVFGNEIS
As to the kind of experiment: Activation of VDR in human DaOY cells assessed as upregulation of CYP24A1 mRNA expression at 5 uM after 24 hrs by RT-PCR analysis relative to DMSO-treated control. It is filed as cell-based. In outline: as §1

Assay [9] is described as follows: Inhibition of hedgehog signaling pathway-mediated PTCH mRNA expression in human DaOY cells after 24 hrs by RT-PCR analysis. It is filed as cell-based. In short, it runs like this: as §3
Assay [10] deals with Protein smoothened (Homo sapiens) (UniProt Q99835). Put plainly: Displacement of BODIPY-cyclopamine from full length human SMO receptor overexpressed in HEK293T cells up to 10 uM after 4 hrs by flow cytometric analysis. It is filed as cell-based. To be noted: HEK-293T. In short, it runs like this:
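HEK293T cells transfected overnight with Myc-tagged full-length human Smo plasmid, split, then 2 days post-transfection incubated in DMEM/10% FBS with BODIPY-cyclopamine (5 nM) and test compound at 37 °C for 4 h. Cells trypsinized and resuspended in PBS. Bound BODIPY-cyclopamine read by flow cytometry. Transfection checked by anti-Myc staining. Representative experiment in triplicate.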

The target is the same in assay [11]. As to the kind of experiment: Displacement of BODIPY-cyclopamine from full length human SMO receptor overexpressed in HEK293T cell membranes up to 10 uM after 5 hrs by fluorescence polarization assay. To be noted: HEK-293T. In outline:
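Membranes from HEK293T cells transfected with full-length human Smo, collected 24 h post-transfection. Cells lysed in hypotonic buffer (50 mM Tris-HCl, 1 mM EDTA, pH 7.5, protease inhibitors) by syringe passage. Membranes pelleted at 20000g after a 500g spin. Membranes (10 μg/well) incubated with BODIPY-cyclopamine (5 nM) and compound at 30 °C for 5 h. Fluorescence polarization at ex 485/em 528. Triplicate.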

The nature of assay [12]: Inhibition of hedgehog signaling pathway-mediated GLI1 mRNA expression in mouse C3H10T1/2 cells after 24 hrs by RT-PCR analysis in presence of GDC-0449. It is filed as cell-based. To be noted: C3H 10T1/2.
Assay [13] can be described thus: Activation of hedgehog signaling pathway in non-targeting siRNA treated mouse C3H10T1/2 cells assessed as effect on VDR expression at 5 uM after 24 hrs by qPCR analysis. It is filed as cell-based. To be noted: C3H 10T1/2. In short, it runs like this:
(§4)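 C3H10T1/2 cells transfected 24 h after seeding with mouse VDR-specific or nontargeting siRNA plus Lipofectamine 2000 in medium with 0.5% FBS for 6 h, then complete medium overnight. Treated 24 h post-transfection (5 μM; calcitriol 0.5 μM). RNA and cDNA prepared 24 h later (48 h post-transfection), then qPCR of VDR, Gli1 and Cyp24A1. Representative experiment in triplicate.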

Assay [14] is described as follows: Inhibition of hedgehog signaling pathway in non-targeting siRNA treated mouse C3H10T1/2 cells assessed as effect on VDR expression at 5 uM after 24 hrs by qPCR analysis. It is filed as cell-based. Particulars: C3H 10T1/2. In short, it runs like this:
as §4
In general terms: Real-time PCR tracks product formation cycle by cycle.

Assay [15] can be described thus: Activation of hedgehog signaling pathway in VDR-knockdown mouse C3H10T1/2 cells assessed as effect on VDR expression at 5 uM after 24 hrs by qPCR analysis. It is filed as cell-based. Particulars: C3H 10T1/2. In outline:
as §4

Assay [16] can be described thus: Inhibition of hedgehog signaling pathway in VDR-knockdown mouse C3H10T1/2 cells assessed as effect on VDR expression at 5 uM after 24 hrs by qPCR analysis. It is filed as cell-based. To be noted: C3H 10T1/2. In short, it runs like this: as §4
In assay [17] the test system is C3H 10T1/2. As to the kind of experiment: Effect on CYP24A1 RNA level in non-targeting siRNA treated mouse C3H10T1/2 cells at 5 uM after 24 hrs by qPCR analysis. It is filed as functional, cell-based. In outline:
as §4

For assay [18], the system named is C3H 10T1/2. Put plainly: Effect on CYP24A1 RNA level in VDR-knockdown mouse C3H10T1/2 cells at 5 uM after 24 hrs by qPCR analysis. It is filed as functional, cell-based.
A short description of assay [19]: Inhibition of hedgehog signaling pathway-mediated PTCH mRNA expression in mouse ASZ001 cells up to 10 uM after 24 hrs by RT-PCR analysis. It is filed as cell-based.
Assay [20] in a line: Inhibition of hedgehog signaling pathway in VDR-knockdown mouse C3H10T1/2 cells assessed as downregulation of GLI1 expression at 5 uM after 24 hrs by qPCR analysis. It is filed as cell-based. Particulars: C3H 10T1/2. In outline: as §4
A short description of assay [21]: Inhibition of hedgehog signaling pathway in non-targeting siRNA treated mouse C3H10T1/2 cells assessed as downregulation of GLI1 expression at 5 uM after 24 hrs by qPCR analysis. It is filed as cell-based. Particulars: C3H 10T1/2. In outline: as §4
The nature of assay [22]: Activation of hedgehog signaling pathway in non-targeting siRNA treated mouse C3H10T1/2 cells assessed as effect on VDR expression at 0.5 uM after 24 hrs by qPCR analysis. It is filed as cell-based. Particulars: C3H 10T1/2.
Assay [23] can be described thus: Inhibition of hedgehog signaling pathway in non-targeting siRNA treated mouse C3H10T1/2 cells assessed as effect on VDR expression at 0.5 uM after 24 hrs by qPCR analysis. It is filed as cell-based. Particulars: C3H 10T1/2.
Assay [24] is described as follows: Activation of hedgehog signaling pathway in VDR-knockdown mouse C3H10T1/2 cells assessed as effect on VDR expression at 0.5 uM after 24 hrs by qPCR analysis. It is filed as cell-based. Particulars: C3H 10T1/2.
Assay [25] in a line: Inhibition of hedgehog signaling pathway in VDR-knockdown mouse C3H10T1/2 cells assessed as effect on VDR expression at 0.5 uM after 24 hrs by qPCR analysis. Particulars: C3H 10T1/2. It is filed as cell-based.
Assay [26] deals with C3H 10T1/2. Put plainly: Effect on CYP24A1 RNA level in non-targeting siRNA treated mouse C3H10T1/2 cells at 0.5 uM after 24 hrs by qPCR analysis. It is filed as functional, cell-based.

Calls of active or inactive are those of the source. The calls are words filed in the database; no cut-off is given here.

Protein smoothened (Homo sapiens), sequence (Q99835 whole entry): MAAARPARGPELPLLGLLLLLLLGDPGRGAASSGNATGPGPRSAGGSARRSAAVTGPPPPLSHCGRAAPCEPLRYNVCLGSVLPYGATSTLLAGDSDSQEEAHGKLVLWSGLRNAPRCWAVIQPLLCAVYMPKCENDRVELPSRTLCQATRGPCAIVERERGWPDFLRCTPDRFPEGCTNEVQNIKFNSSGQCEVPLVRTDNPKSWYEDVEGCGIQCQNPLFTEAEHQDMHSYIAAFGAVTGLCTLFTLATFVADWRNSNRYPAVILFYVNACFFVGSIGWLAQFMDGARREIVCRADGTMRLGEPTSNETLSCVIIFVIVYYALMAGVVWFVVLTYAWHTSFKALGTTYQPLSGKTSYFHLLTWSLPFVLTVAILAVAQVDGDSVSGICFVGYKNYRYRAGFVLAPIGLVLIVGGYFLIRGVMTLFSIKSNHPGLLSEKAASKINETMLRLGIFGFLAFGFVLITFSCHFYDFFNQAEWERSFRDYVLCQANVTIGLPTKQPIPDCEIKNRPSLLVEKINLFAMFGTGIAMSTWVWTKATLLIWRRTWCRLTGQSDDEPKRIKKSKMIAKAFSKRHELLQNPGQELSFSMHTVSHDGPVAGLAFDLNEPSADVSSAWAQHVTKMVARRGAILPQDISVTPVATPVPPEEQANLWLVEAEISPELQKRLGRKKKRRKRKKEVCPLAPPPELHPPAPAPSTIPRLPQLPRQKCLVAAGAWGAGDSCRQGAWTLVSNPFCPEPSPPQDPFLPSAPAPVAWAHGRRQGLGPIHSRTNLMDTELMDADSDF

By IC50 is commonly meant the concentration needed to halve the response being measured. Consider `CC(C)CCC[C@@H](C)[C@H]1CC[C@H]2[C@@H](OC(=O)c3cccc(O)c3)CCC[C@]12C`, for which the Activity in [1] stood at 1.9%. For the same compound, the fold change (FC) in assay [2] came out at 22.2; in [6] it was 1.9; in [8] it was 1.9. Also, the inhibition entry in assay [3] is “Dose-dependent effect”. In addition, the IC50 worked out at 0.74 µM in [3]; 1.1 µM in assay [4]; 5.2 µM in assay [5]; 3.7 µM in [7]; 3.6 µM in assay [9]. Also, the inhibition entry in assay [10], in assay [11], in assay [14] and in assay [16] was “inactive” throughout. Moreover, the inhibition entry in [12] was “Active”. The result (in assay [13]; in [15]; with C3H 10T1/2 [18]) was inactive. The outcome with C3H 10T1/2 [17] was Active.

For the compound `C=C1CC[C@H](O)C/C1=C/C=C1\CCC[C@]2(C)[C@@H]([C@H](C)CCCC(C)C)CC[C@@H]12` [CHOLECALCIFEROL], the Activity in [1] worked out at 35.7%. Moreover, the fold change (FC) worked out at 8340 in assay [2], 764 in [6] and 149 in [8]. For the same compound, the inhibition result in [3] was “Dose-dependent effect”. The IC50 was 4.1 µM in [3]; 2.9 µM in assay [4]; 2.1 µM in assay [5]; above 10 µM in assay [7]; above 10 µM in [9]. Besides, the inhibition entry in assay [19], in [10], in assay [11] and in assay [20] was “inactive” each time. In addition, the inhibition result in assay [12], in assay [14], in [16] and in assay [21] was “Active” each time. In addition, the result (in assay [13]; in [15]; with C3H 10T1/2 [17]) was Active.

As for `C=C1/C(=C\C=C2/CCC[C@]3(C)[C@@H]([C@H](C)CCCC(C)(C)O)CC[C@@H]23)C[C@@H](O)C[C@@H]1O`, the result (in [22]; in assay [24]; in the assay on C3H 10T1/2 [26]) was Active. Further, the inhibition entry in assay [23] and in [25] was “Active” throughout.
